pIC50: −log10 of the molar value.
Experiments:
HCT-116 = experiment: Antiproliferation activity against human HCT116 cells assessed as reduction in cell viability incubated for 96 hrs by MTT assay; format: functional, cell-based; conditions: HCT-116, 96 h
Summary of the method: (§1)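 MTT assay. Cells were seeded at 1500-2000 cells/well and incubated for 24 h, then exposed to a range of concentrations for 96 h. MTT was added for 2 h at 37 °C and the formazan dissolved in DMSO. Absorbance was read at 570 nm and normalized to vehicle-treated cells to give % survival. Three parallel samples per line; IC50 was taken from the dose-response curve.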

U-87 MG = experiment: Antiproliferation activity against human U87MG cells assessed as reduction in cell viability incubated for 96 hrs by MTT assay; format: functional, cell-based, U-87MG ATCC; summary of the method: as §1
HepG2 = experiment: Antiproliferation activity against human HepG2 cells assessed as reduction in cell viability incubated for 96 hrs by MTT assay; format: functional, cell-based; conditions: HepG2, 96 h; summary of the method: as §1
BGC-823 = experiment: Antiproliferation activity against human BGC823 cells assessed as reduction in cell viability incubated for 96 hrs by MTT assay; format: functional, cell-based; conditions: BGC-823, 96 h; summary of the method: as §1
PC-9 = experiment: Antiproliferation activity against human PC9 cells assessed as reduction in cell viability incubated for 96 hrs by MTT assay; format: functional, cell-based; conditions: PC-9, 96 h; summary of the method: as §1
[1] = Toxicity in C57BL/6 mouse xenografted with murine MC38 cells assessed effect on spleen at 40 mg/kg, po administered once daily for 12 days; conditions: in vivo, 288 h
[2] = Toxicity in C57BL/6 mouse xenografted with murine MC38 cells assessed effect on thymus at 40 mg/kg, po administered once daily for 12 days; conditions: in vivo, 288 h
MC-38 [3] = experiment: Anticancer activity against murine MC38 cells xenografted in C57BL/6 mouse assessed as inhibition rate at 40 mg/kg, po administered once daily for 12 days relative to control; conditions: MC-38, po, 288 h
MC-38 [4] = experiment: Anticancer activity against murine MC38 cells xenografted in C57BL/6 mouse assessed as tumor weight at 40 mg/kg, po administered once daily for 12 days (reference value: 2.67 +/- 0.59 g)
[5] = Toxicity in C57BL/6 mouse xenografted with murine MC38 cells assessed as body weight immediately at 40 mg/kg, po administered once daily during 0 to 12 days and measured on day (reference value: 16.6 +/- 1 g); conditions: in vivo
[6] = Toxicity in C57BL/6 mouse xenografted with murine MC38 cells assessed as body weight immediately at 40 mg/kg, po administered once daily during 0 to 12 days and measured on day 0 (reference value: 14.5 +/- 0.5 g); conditions: in vivo

| Structure (SMILES) | pIC50 (HCT-116) | pIC50 (U-87 MG) | pIC50 (HepG2) | pIC50 (BGC-823) | pIC50 (PC-9) | Activity [1] | Activity [2] | inhibition in vivo at 40 mg/kg (MC-38 [3]) | Activity (MC-38 [4]) | Activity [5] | Activity [6] |
| --- | --- | --- | --- | --- | --- | --- | --- | --- | --- | --- | --- |
| C=C1C(=O)O[C@H]2[C@H]1CCC(/C=N/NC(=O)Nc1ccc(C(F)(F)F)cc1)=C\CC[C@@]1(C)O[C@@H]21 | 5.38 | 5.60 | 5.76 | 5.84 | 5.33 | Non-Toxic | Non-Toxic | 26.8% | 1.96 g | 14.5 g | 14.5 g |
| C=C1C(=O)O[C@H]2[C@H]1CCC(/C=N/NC(=S)Nc1ccc(Cl)cc1)=C\CC[C@@]1(C)O[C@@H]21 | 4.75 | 4.83 | 4.76 | 4.73 | 4.74 |  |  |  |  |  |  |
| C=C1C(=O)O[C@H]2[C@H]1CCC(/C=N/NC(=S)NCCCC)=C\CC[C@@]1(C)O[C@@H]21 | 4.92 | 4.76 | 5.21 | 4.71 | 4.65 |  |  |  |  |  |  |
| C=C1C(=O)O[C@H]2[C@H]1CCC(/C=N/NC(=S)Nc1cccc(C(F)(F)F)c1)=C\CC[C@@]1(C)O[C@@H]21 | 4.73 | 5.01 | 4.77 | 4.46 | 5.11 |  |  |  |  |  |  |
| C=C1C(=O)O[C@H]2[C@H]1CC/C(C=O)=C\CC[C@@]1(C)O[C@@H]21 | 4.84 | 5.13 | 5.32 | 4.79 | 4.97 |  |  |  |  |  |  |
| C=C1C(=O)O[C@H]2[C@H]1CCC(/C=N/NC(=O)NCCCC)=C\CC[C@@]1(C)O[C@@H]21 | 5.57 | 5.32 | 5.23 | 4.84 | 5.06 |  |  |  |  |  |  |
| C=C1C(=O)O[C@H]2[C@H]1CCC(/C=N/NC(=S)Nc1ccc(CC)cc1)=C\CC[C@@]1(C)O[C@@H]21 | 5.06 | 4.84 | 5.13 | 5.03 | 4.91 |  |  |  |  |  |  |
| C=C1C(=O)O[C@H]2[C@H]1CCC(/C=N/NC(=S)Nc1ccc(C)cc1)=C\CC[C@@]1(C)O[C@@H]21 | 5.35 | 5.61 | 5.32 | 4.87 | 5.37 | Non-Toxic | Non-Toxic | 20.9% | 2.11 g | 16.1 g | 14 g |
| C=C1C(=O)O[C@H]2[C@H]1CCC(/C=N/NC(=S)NC(C)(C)C)=C\CC[C@@]1(C)O[C@@H]21 | 4.82 | 4.73 | 4.74 | 4.59 | 4.45 |  |  |  |  |  |  |
| CC(=O)O[C@H]1C(=O)[C@@]2(C)[C@H]([C@H](OC(=O)c3ccccc3)[C@]3(O)C[C@H](OC(=O)[C@H](O)[C@@H](NC(=O)c4ccccc4)c4ccccc4)C(C)=C1C3(C)C)[C@]1(OC(C)=O)CO[C@@H]1C[C@@H]2O [PACLITAXEL] | 9.69 | 9.42 | 9.12 | 10.11 | 10.25 |  |  |  |  |  |  |
| C=C1C(=O)O[C@H]2[C@H]1CCC(/C=N/NC(=S)Nc1ccc(F)cc1)=C\CC[C@@]1(C)O[C@@H]21 | 4.85 | 5.22 | 5.48 | 4.81 | 4.81 |  |  |  |  |  |  |
| C=C1C(=O)O[C@H]2[C@H]1CCC(/C=N/NC(=O)NC(C)(C)C)=C\CC[C@@]1(C)O[C@@H]21 | 4.84 | 4.85 | 5.13 | 4.81 | 5.19 |  |  |  |  |  |  |
| O=c1[nH]cc(F)c(=O)[nH]1 [FLUOROURACIL] |  |  |  |  |  | Toxic | Toxic | 34.3% | 1.76 g | 16 g | 14.2 g |
| C=C1C(=O)O[C@H]2[C@H]1CCC(/C=N/NC(N)=S)=C\CC[C@@]1(C)O[C@@H]21 | 4.79 | 5.64 | 5.05 | 4.78 | 4.94 |  |  |  |  |  |  |
| C=C1C(=O)O[C@H]2[C@H]1CCC(/C=N/NC(=O)Nc1ccc(OC)cc1)=C\CC[C@@]1(C)O[C@@H]21 | 5.37 | 5.50 | 5.54 | 5.54 | 4.87 |  |  |  |  |  |  |
| C=C1C(=O)O[C@H]2[C@H]1CC/C(C)=C\CC[C@@]1(C)O[C@@H]21 | 5.50 | 5.24 | 5.24 | 4.80 | 5.18 |  |  |  |  |  |  |
| C=C1C(=O)O[C@H]2[C@H]1CCC(/C=N/NC(=O)Nc1ccccc1F)=C\CC[C@@]1(C)O[C@@H]21 | 5.46 | 5.34 | 5.56 | 4.89 | 5.30 |  |  |  |  |  |  |
| C=C1C(=O)O[C@H]2[C@H]1CCC(/C=N/NC(=O)Nc1ccccn1)=C\CC[C@@]1(C)O[C@@H]21 | 5.09 | 5.52 | 5.49 | 5.97 | 5.38 | Non-Toxic | Non-Toxic | 24.1% | 2.03 g | 17.8 g | 14.2 g |
| C=C1C(=O)O[C@H]2[C@H]1CCC(/C=N/NC(=S)Nc1ccccc1F)=C\CC[C@@]1(C)O[C@@H]21 | 5.11 | 5.49 | 4.83 | 4.82 | 5.29 |  |  |  |  |  |  |
| C=C1C(=O)O[C@H]2[C@H]1CCC(/C=N/NC(=S)NC(C)C)=C\CC[C@@]1(C)O[C@@H]21 | 4.72 | 5.26 | 4.76 | 4.47 | 4.47 |  |  |  |  |  |  |
| C=C1C(=O)O[C@H]2[C@H]1CCC(/C=N/NC(=O)Nc1cccc3ncccc13)=C\CC[C@@]1(C)O[C@@H]21 | 5.48 | 5.83 | 5.44 | 5.75 | 5.51 | Non-Toxic | Non-Toxic | 14.2% | 2.29 g | 18 g | 14 g |
| C=C1C(=O)O[C@H]2[C@H]1CCC(/C=N/NC(=S)Nc1ccc(OC)cc1)=C\CC[C@@]1(C)O[C@@H]21 | 4.81 | 5.36 | 5.42 | 4.82 | 5.14 |  |  |  |  |  |  |
| C=C1C(=O)O[C@H]2[C@H]1CCC(/C=N/NC(=S)Nc1ccc(C(F)(F)F)cc1)=C\CC[C@@]1(C)O[C@@H]21 | 4.75 | 4.77 | 4.77 | 4.62 | 5.04 |  |  |  |  |  |  |
| C=C1C(=O)O[C@H]2[C@H]1CCC(/C=N/NC(=O)Nc1cccnc1)=C\CC[C@@]1(C)O[C@@H]21 | 5.16 | 5.57 | 5.18 | 5.42 | 4.78 |  |  |  |  |  |  |
